According to ChEMBL document CHEMBL2331355, “Synthesis, structure activity relationship and mode of action of 3-substitutedphenyl-1-(2,2,8,8-tetramethyl-3,4,9,10-tetrahydro-2H,8H-pyrano[2,3-f]chromen-6-yl)-propenones as novel anticancer agents in human leukaemia HL-60 cells” (Eur J Med Chem, 2013):
Where a name gives a salt, the structure may show the parent alone.

What was measured:
Assay type in all cases: functional
[1] = tested on: MCF7; assay: Growth inhibition of human MCF7 cells at 2 uM after 48 hrs by MTT assay; settings: MCF7, 48 h, read-out: GI
[2] = tested on: HL-60; assay: Growth inhibition of human HL60 cells at 10 uM after 48 hrs by MTT assay; settings: HL-60, 48 h, read-out: GI
Method in brief: (§1)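 MTT assay. Suspension or adherent cells were exposed to compound for 48 h. OD was read at 570 nm (reference 620 nm), with untreated control OD set as 100% viability. Results are percent growth inhibition, mean ± SD of three independent experiments.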

[3] = tested on: PC-3; assay: Growth inhibition of human PC3 cells at 10 uM after 48 hrs by MTT assay; settings: PC-3, 48 h, read-out: GI; method in brief: as §1
[4] = tested on: HL-60; assay: Induction of mitochondrial membrane potential loss in human HL60 cells at 4 uM after 6 hrs by rhodamine-123 staining method (reference value: 7%)
[5] = tested on: HL-60; assay: Cell cycle arrest in human HL60 cells assessed as G2/M phase cells at 4 uM after 6 hrs by PI staining-based flow cytometric analysis (reference value: 3%)
[6] = tested on: HL-60; assay: Cell cycle arrest in human HL60 cells assessed as S phase cells at 4 uM after 6 hrs by PI staining-based flow cytometric analysis (reference value: 49%)
[7] = tested on: HL-60; assay: Cell cycle arrest in human HL60 cells assessed as accumulation of G0/G1 phase cells at 4 uM after 6 hrs by PI staining-based flow cytometric analysis (reference value: 48%)
[8] = tested on: HL-60; assay: Induction of apoptosis in human HL60 cells at 4 uM after 6 hrs by PI-staining based flow cytometric analysis (reference value: 0.7 %)

## COc1cccc2c1C(=O)c1c(O)c3c(c(O)c1C2=O)C[C@@](O)(C(=O)CO)C[C@@H]3O[C@H]1C[C@H](N)[C@H](O)[C@H](C)O1 [DOXORUBICIN HYDROCHLORIDE]
[1]
  inhibition of growth at 2 µM: 90%

## O=c1[nH]cc(F)c(=O)[nH]1 [FLUOROURACIL]
[2]
  inhibition of growth at 10 µM: 84%
[3]
  inhibition of growth at 10 µM: 72%

## CC[C@@]1(O)C(=O)OCc2c1cc1n(c2=O)Cc2cc3ccccc3nc2-1 [CAMPTOTHECIN]
[4]
  Activity: 51%
[5]
  Activity: 6%
[6]
  Activity: 6%
[7]
  Activity: 88%
[8]
  Activity: 69%
